Legend:
[1] = species: Homo sapiens; assay: Binding affinity to human d(T2AG3)4 DNA assessed as transition temperature
Summary of the method: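 UV melting of d[T2G3(T2AG3)3A] (5 μM strand) with macrocycle at 20 μM in 10 mM potassium phosphate pH 7.5, KCl added to 150 mM total K+. Absorbance read at 295 nm, 1 cm quartz cuvette; temperature raised in 0.5 °C steps with 1.5 min equilibration, absorbance averaged over 5 s at each step.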

[2] = system: Salmonidae; assay: Binding affinity to salmon testes DNA assessed as transition temperature
Summary of the method: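 Salmon testes DNA (15 μM base pair) melted with ligand at 15 μM in 10 mM EPPS pH 7.5, KCl added to 50 mM total K+. Absorbance followed at 260 nm in a 1 cm quartz cuvette; heating in 0.5 °C increments, 1.5 min equilibration per setting, readings averaged over 5 s.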

[3] = Cytotoxicity against human RPMI8402 cells; type: functional, cell-based; settings: RPMI 8402

| SMILES | T [1] [°C] | T [2] [°C] | IC50 [3] [nM] |
| --- | --- | --- | --- |
| CC(=O)NCCCC[C@@H]1NC(=O)c2coc(n2)-c2coc(n2)-c2coc(n2)[C@H](C(C)C)NC(=O)c2coc(n2)-c2coc(n2)-c2coc1n2 | 79 | 76.5 | – |
| CC(C)[C@@H]1NC(=O)c2coc(n2)-c2coc(n2)-c2coc(n2)[C@H](C(C)C)NC(=O)c2coc(n2)-c2coc(n2)-c2coc1n2 [HEXAOXAZOLE DIVALINE] | 77 | 76.5 | 400 |
| CC(C)[C@@H]1NC(=O)c2coc(n2)-c2coc(n2)-c2coc(n2)[C@H](CCCCN(C)C)NC(=O)c2coc(n2)-c2coc(n2)-c2coc1n2 | 81 | 76 | – |
| NCCCC[C@@H]1NC(=O)c2coc(n2)-c2coc(n2)-c2coc(n2)[C@H](CCCCN)NC(=O)c2coc(n2)-c2coc(n2)-c2coc1n2 | 102 | 79 | – |
| CC(C)[C@@H]1NC(=O)c2coc(n2)-c2coc(n2)-c2coc(n2)[C@H](CCCCN)NC(=O)c2coc(n2)-c2coc(n2)-c2coc1n2 | 90 | 76.5 | – |

— ChEMBL document CHEMBL1141508, “Lysinyl macrocyclic hexaoxazoles: synthesis and selective G-quadruplex stabilizing properties” (Bioorg Med Chem Lett, 2008)
